Unmarked numbers belong to inactive results. The source made the active and inactive calls.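 The calls were made as follows, unless noted: active = viability at or below 10% of carrier control in both of two separate runs; inconclusive = viability at or below 10% in only one of the two runs; inactive = the rest.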
Assay: SK-BR-3 cell growth inhibitors, pilot screen, 24 h, human (AID 572);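 also: compound exposure lasted between 18 and 24 h rather than exactly 24 h; 100% = carrier-treated control wells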
Conditions: SK-BR-3 viability, CellTiter-Glo luminescence, at 10 µM, stronger effect = lower value

| SMILES | viability |
| --- | --- |
| COC(=O)CCn1nnc(-c2ccc(C)cc2)n1 | 90% |
| COC(=O)CCC(=O)CN | 111% |
| O=C(Nc1ccc(N2CCCC2)cc1)c1cccc(F)c1 | 134% |
| Cc1nc(-c2coc3cc(OCC(=O)O)ccc3c2=O)cs1 | 93% |
| CCN1CCc2c(C#N)c(N3CCCCC3)nc(NCc3ccccc3)c2C1 | 103% |
| Cc1ccc(S(=O)(=O)N2CCCN(S(=O)(=O)C3CCS(=O)(=O)C3)CC2)cc1 (stereo not given) | 124% |
| COc1nc(NCCc2ccc(OC)c(OC)c2)nc(NC(C)(C)CO)n1 | 96% |
| O=C(O)c1cc(-c2ccccc2)nc2ccccc12 | 91% |
| Cc1nc2ccc(C(=O)O)cc2c2c1CC(C)S2 (stereo not given) | 93% |
| COC(=O)c1ccc(COC(=O)c2c(C)nn(Cc3ccccc3Cl)c2Cl)o1 | 69% |
| CSc1nnc(-c2cnccn2)n1Cc1ccccc1 | 96% |
| COCCNC(=O)C(c1ccc(C)o1)N(Cc1cccs1)C(=O)c1snc(C(N)=O)c1N (stereo not given) | 87% |
| COc1ccc(CCNC(=O)CSCc2n[nH]c(=O)[nH]2)cc1OC | 110% |
| CCCOc1cccc(C(=O)Nc2cc(NC(=O)c3ccco3)ccc2OC)c1 | 88% |
| Cc1cc(S(=O)(=O)N2CCN(c3ccccc3C)CC2)ccc1F | 89% |
| O=S(=O)(c1ccc(Br)s1)N1CCN(c2ccccc2)CC1 | 90% |
| O=C(CSCc1ccc(F)cc1)NC1CCCC1 | 137% |
| Cc1cc(NCC2CCCO2)n2c(nc3ccccc32)c1C#N (stereo not given) | 79% |
| Cc1nc(NC2=NCN(CCCN3CCOCC3)CN2)nc2c(C)cccc12 | 158% |
| Cc1nnc(NC(=O)CCC(=O)N2CCC(C)CC2)s1 | 86% |

| SMILES | viability |
| --- | --- |
| CCC(=O)Nc1ccc(NC(=O)c2ccccn2)cn1 | 87% |
| Cc1cccc(N2CCN(C(=O)C3CCCN(S(=O)(=O)c4c(C)noc4C)C3)CC2)c1C (stereo not given) | 78% |
| CCOC(=O)C1CCCN(CC(=O)NC2CC2)C1 (stereo not given) | 112% |
| Cc1ccc(C)c(N(CC(=O)NC2CCCC2)C(=O)CCCC(=O)Nc2ccccn2)c1 | 99% |
| O=C1C2ON(c3ccc(Cl)cc3)C(c3ccco3)C2C(=O)N1c1ccccc1 (stereo not given) | 116% |
| CC1=Nn2c(nnc2-c2ccccc2)SC1 | 96% |
| O=C(NCCN1CCOCC1)C1CCC(=O)N1Cc1ccccc1Cl (stereo not given) | 148% |
| C=CCNC(=O)C1CC(=O)N(c2ccc(OCC(=O)Nc3ccc(OC)cc3)cc2)C1 (stereo not given) | 99% |
| Cc1ccccc1-n1c(SCc2c(C)noc2C)nnc1-c1ccncc1 | 92% |
| c1cc2c(cc1Nc1nc(-c3ccc4c(c3)OCO4)cs1)OCCO2 | 97% |
| CC(=O)OC1CSc2nc3ccccc3n2C1 (stereo not given) | 84% |
| CCOC(=O)c1cc(-c2ccccc2)sc1N | 129% |
| CC1(C)CC(=O)C2=C(C1)NC(=O)CC2C(=O)NCc1ccc(F)cc1 (stereo not given) | 106% |
| Cc1ccc2nc(-c3ccc4c(c3)OCCO4)cc(C(=O)O)c2c1 | 89% |
| Cn1nc(-c2ccc(N3CCCCC3)c(NC(=O)c3ccco3)c2)c2ccccc2c1=O | 107% |
| Cc1[nH]nc2c1C(=O)CCC2 | 105% |
| COc1cc(C(=O)N(C)c2nnc(-c3cccnc3)s2)cc(OC)c1OC | 123% |
| Cc1noc(C)c1CSc1nc2ccccc2s1 | 82% |
| O=S1(=O)CCC(N=Cc2cc(Br)ccc2O)C1 (stereo not given) | 94% |
| CC(C)(C)C1=Nn2c(nnc2-c2n[nH]c3c2CCC3)SC1 | 87% |

Assay: HUVEC growth inhibition – cell-based, human, primary screen (AID 575;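 active = viability at or below 30% in both replicate assays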;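 also: 100% = median of untreated cell wells with 0.1% DMSO on each plate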)
Conditions: HUVEC proliferation, CellTiter-Glo luminescence, 72 h; at 10 µM; stronger effect = lower value
Method in brief: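 Timing: 72 h treatment at 37 °C; material: HUVEC primary cells; technique: CellTiter-Glo luminescence measuring cellular ATP; controls: vehicle and MePR control wells; measure: percent of median DMSO-control luminescence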

| SMILES | viability |
| --- | --- |
| COC(=O)CCn1nnc(-c2ccc(C)cc2)n1 | 109% |
| COC(=O)CCC(=O)CN | 92.9% |
| O=C(Nc1ccc(N2CCCC2)cc1)c1cccc(F)c1 | 51.7% |
| Cc1nc(-c2coc3cc(OCC(=O)O)ccc3c2=O)cs1 | 107% |
| CCN1CCc2c(C#N)c(N3CCCCC3)nc(NCc3ccccc3)c2C1 | 2.17% (active) |
| Cc1ccc(S(=O)(=O)N2CCCN(S(=O)(=O)C3CCS(=O)(=O)C3)CC2)cc1 (stereo not given) | 101% |
| COc1nc(NCCc2ccc(OC)c(OC)c2)nc(NC(C)(C)CO)n1 | 113% |
| O=C(O)c1cc(-c2ccccc2)nc2ccccc12 | 92.7% |
| Cc1nc2ccc(C(=O)O)cc2c2c1CC(C)S2 (stereo not given) | 96.8% |
| COC(=O)c1ccc(COC(=O)c2c(C)nn(Cc3ccccc3Cl)c2Cl)o1 | 94.6% |
| CSc1nnc(-c2cnccn2)n1Cc1ccccc1 | 92.5% |
| COCCNC(=O)C(c1ccc(C)o1)N(Cc1cccs1)C(=O)c1snc(C(N)=O)c1N (stereo not given) | 86.8% |
| COc1ccc(CCNC(=O)CSCc2n[nH]c(=O)[nH]2)cc1OC | 89.3% |
| CCCOc1cccc(C(=O)Nc2cc(NC(=O)c3ccco3)ccc2OC)c1 | 85.1% |
| Cc1cc(S(=O)(=O)N2CCN(c3ccccc3C)CC2)ccc1F | 90.1% |
| O=S(=O)(c1ccc(Br)s1)N1CCN(c2ccccc2)CC1 | 96.9% |
| O=C(CSCc1ccc(F)cc1)NC1CCCC1 | 108% |
| Cc1cc(NCC2CCCO2)n2c(nc3ccccc32)c1C#N (stereo not given) | 81.2% |
| Cc1nc(NC2=NCN(CCCN3CCOCC3)CN2)nc2c(C)cccc12 | 67.4% |
| Cc1nnc(NC(=O)CCC(=O)N2CCC(C)CC2)s1 | 105% |

| SMILES | viability |
| --- | --- |
| CCC(=O)Nc1ccc(NC(=O)c2ccccn2)cn1 | 103% |
| Cc1cccc(N2CCN(C(=O)C3CCCN(S(=O)(=O)c4c(C)noc4C)C3)CC2)c1C (stereo not given) | 53.1% |
| CCOC(=O)C1CCCN(CC(=O)NC2CC2)C1 (stereo not given) | 96.6% |
| Cc1ccc(C)c(N(CC(=O)NC2CCCC2)C(=O)CCCC(=O)Nc2ccccn2)c1 | 81.6% |
| O=C1C2ON(c3ccc(Cl)cc3)C(c3ccco3)C2C(=O)N1c1ccccc1 (stereo not given) | 81.4% |
| CC1=Nn2c(nnc2-c2ccccc2)SC1 | 105% |
| O=C(NCCN1CCOCC1)C1CCC(=O)N1Cc1ccccc1Cl (stereo not given) | 96.4% |
| C=CCNC(=O)C1CC(=O)N(c2ccc(OCC(=O)Nc3ccc(OC)cc3)cc2)C1 (stereo not given) | 112% |
| Cc1ccccc1-n1c(SCc2c(C)noc2C)nnc1-c1ccncc1 | 87.5% |
| c1cc2c(cc1Nc1nc(-c3ccc4c(c3)OCO4)cs1)OCCO2 | 72.6% |
| CC(=O)OC1CSc2nc3ccccc3n2C1 (stereo not given) | 111% |
| CCOC(=O)c1cc(-c2ccccc2)sc1N | 71.1% |
| CC1(C)CC(=O)C2=C(C1)NC(=O)CC2C(=O)NCc1ccc(F)cc1 (stereo not given) | 110% |
| Cc1ccc2nc(-c3ccc4c(c3)OCCO4)cc(C(=O)O)c2c1 | 104% |
| Cn1nc(-c2ccc(N3CCCCC3)c(NC(=O)c3ccco3)c2)c2ccccc2c1=O | 56.2% |
| Cc1[nH]nc2c1C(=O)CCC2 | 117% |
| COc1cc(C(=O)N(C)c2nnc(-c3cccnc3)s2)cc(OC)c1OC | 89.6% |
| Cc1noc(C)c1CSc1nc2ccccc2s1 | 80.8% |
| O=S1(=O)CCC(N=Cc2cc(Br)ccc2O)C1 (stereo not given) | 68.9% |
| CC(C)(C)C1=Nn2c(nnc2-c2n[nH]c3c2CCC3)SC1 | 97.3% |
